Assay results collected from several papers.
Lines come from different studies, so protocols differ.
CES2: Cocaine esterase (CES2, Homo sapiens, UniProt O00748)
SLC6A2: Sodium-dependent noradrenaline transporter (SLC6A2, Homo sapiens, UniProt P23975)
Oprk1: Kappa-type opioid receptor (Oprk1, Mus musculus, UniProt P33534)
FPR1: fMet-Leu-Phe receptor (FPR1, Homo sapiens, UniProt P21462)

For `COc1cc2c(cc1OC)C(=O)/C(=C/c1cccc3ccccc13)C2`, the IC50 was 15.3 µM (CES2; enzyme activity, inhibitor, fluorescence; with preincubation).
`CCCC[C@H](NC(C)=O)C(=O)N[C@H]1CC(=O)NCCCC[C@@H](C(=O)N[C@@H](C(=O)N2CCC[C@@H]2C(N)=O)C(C)C)NC(=O)[C@H](Cc2c[nH]c3ccccc23)NC(=O)[C@H](CCCN=C(N)N)NC(=O)[C@@H](Cc2ccc3ccccc3c2)NC(=O)[C@@H]2CCCN2C1=O` has an EC50 of > 1 µM (Melanocortin receptor 4 (MC4R, Homo sapiens, UniProt P32245); cAMP, agonist).
With `CNC(=O)[C@@]12C[C@@H]1[C@@H](n1cnc3c(NCc4cccc(Cl)c4)nc(C#Cc4ccc(Cl)s4)nc31)[C@H](O)[C@@H]2O` the Ki was 2.3 µM (SLC6A2; ligand displacement, radioligand).
For `CN1C(=O)C(c2c(-c3ccc(Cl)cc3)[nH]c3c2c(=O)[nH]c(=O)n3C)c2ccccc21` (stereo not shown), the Kd was 0.002 mM (WD repeat-containing protein 91 (Homo sapiens, UniProt A4D1P6); binding, SPR).
For `CC(C)[C@H](CN1CCc2ccccc2C1)NC(=O)c1c(Cl)cncc1Cl`, the Ki was 12.5 µM (Oprk1; ligand displacement, radioligand).
The Ki of `CCOC(=O)[C@@]12C[C@@H]1[C@@H](n1cnc3c(NC4CC4)nc(C#Cc4ccc(Cl)s4)nc31)[C@H](O)[C@@H]2O` is reported as 3.7 µM (SLC6A2; ligand displacement, radioligand).
`N#Cc1ccc(C[C@@H](Nc2c(Nc3ccc(Br)cc3)c(=O)c2=O)C(=O)N2CCc3ccccc32)cc1` has an EC50 of 32.8 µM (FPR1; calcium signal, agonist).
The Ki of `CCOC(=O)[C@@]12C[C@@H]1[C@@H](n1cnc3c(NCCCCCc4ccccc4)nc(I)nc31)[C@H](O)[C@@H]2O` is reported as 4.6 µM (SLC6A2; ligand displacement, radioligand).
`COc1cc2c(cc1OC)C(=O)/C(=C/c1ccccc1N1CCCC1)C2` gave an IC50 of 0.72 µM (CES2; enzyme activity, inhibitor, fluorescence; with preincubation).
With `CCCCC[C@H](O)/C=C/[C@H]1C(=O)C[C@H](O)[C@@H]1C/C=C\CCCC(=O)O` the EC50 was 0.00646 µM (Prostaglandin D2 receptor (PTGDR, Homo sapiens, UniProt Q13258); G protein activation, agonist, BRET).
`CCOC(=O)[C@@]12C[C@@H]1[C@@H](n1cnc3c(NCc4cccc(Cl)c4)nc(C#Cc4ccc(Cl)s4)nc31)[C@H](O)[C@@H]2O` has a Ki of 1.2 µM (SLC6A2; ligand displacement, radioligand).
The IC50 of `CC(=O)[C@H]1CC[C@H]2[C@@H]3CC=C4C[C@@H](O)CC[C@]4(C)[C@H]3CC[C@]12C` is reported as > 100 µM (CES2; enzyme activity, inhibitor, fluorescence; with preincubation).
The Ki of `N#CC[C@@]12C[C@@H]1[C@@H](n1cnc3c(NCc4cccc(Cl)c4)nc(C#Cc4ccc(Cl)s4)nc31)[C@H](O)[C@@H]2O` is reported as 4.1 µM (SLC6A2; ligand displacement, radioligand).
The IC50 of `O=C(c1ccc(OCCN2CCCCC2)cc1)c1c(-c2ccc(O)cc2)sc2cc(O)ccc12` is reported as > 100 µM (CES2; enzyme activity, inhibitor, fluorescence; with preincubation).
`N#Cc1ccc(C[C@H](Nc2nnc(-c3cccc(Br)c3)s2)C(=O)N2CCc3ccccc32)cc1` gave an EC50 of 32.9 µM (FPR1; calcium signal, agonist).
The IC50 of `CN1C(C(=O)Nc2ccccn2)=C(O)c2ccccc2S1(=O)=O` is reported as > 100 µM (CES2; enzyme activity, inhibitor, fluorescence; with preincubation).
For `NCC(=O)O`, the Kd was 11 mM (ltaA (Aeromonas jandaei, UniProt O07051); binding, absorbance).
With `COc1cc([C@@H]2c3cc4c(cc3[C@@H](O[C@@H]3O[C@@H]5CO[C@@H](C)O[C@H]5[C@H](O)[C@H]3O)[C@H]3COC(=O)[C@H]23)OCO4)cc(OC)c1O` the IC50 was > 100 µM (CES2; enzyme activity, inhibitor, fluorescence; with preincubation).
The IC50 of `O=C(CCNC(=O)CNC(=O)CC(c1ccccc1)(c1ccccc1)c1ccccc1)NC[C@@H]1CCCN(Cc2ccc(F)nc2)C1` is reported as > 30 µM (Muscarinic acetylcholine receptor M5 (CHRM5, Homo sapiens, UniProt P08912); ligand displacement, radioligand; cell membranes).
With `CC(C)[C@@H](CN1CCc2ccccc2C1)NC(=O)c1cccc(-c2cccnc2)c1` the Ki was 6.15 µM (Oprk1; ligand displacement, radioligand).
`CCOC(=O)[C@@]12C[C@@H]1[C@@H](n1cnc3c(NCCCCCCc4ccccc4)nc(I)nc31)[C@H](O)[C@@H]2O` has a Ki of 5.4 µM (SLC6A2; ligand displacement, radioligand).
`COc1cc(Nc2c(C#N)cnc3cc(OCCCN4CCN(C)CC4)c(OC)cc23)c(Cl)cc1Cl` gave an IC50 of 22 µM (CES2; enzyme activity, inhibitor, fluorescence; with preincubation).
With `CCOC(=O)[C@@]12C[C@@H]1[C@@H](n1ccc3c(NCCCCc4ccccc4)nc(C#Cc4ccccc4)nc31)[C@H](O)[C@@H]2O` the Ki was 1.5 µM (SLC6A2; ligand displacement, radioligand).
`COc1cc2c(cc1OC)C(=O)/C(=C/c1ccc(O)cc1)C2` gave an IC50 of 1.89 µM (CES2; enzyme activity, inhibitor, fluorescence; with preincubation).
The Ki of `CC(C)[C@@H](CN1CCc2ccccc2C1)NC(=O)c1ccc([N+](=O)[O-])s1` is reported as 9.06 µM (Oprk1; ligand displacement, radioligand).
`CNc1nc(C#Cc2ccc(Cl)s2)nc2c1ncn2[C@H]1[C@H](O)[C@H](O)[C@]2(CC#N)C[C@H]12` gave an EC50 of 3.9 µM (SLC6A2; ligand displacement, radioligand).
`N#Cc1ccc(C[C@H](NC(=O)c2cc3ccc(F)cc3[nH]2)C(=O)N2CCc3ccccc32)cc1` gave an EC50 of 23.1 µM (FPR1; calcium signal, agonist).
For `CC(C)[C@@H](CN1CCc2ccccc2C1)NC(=O)c1cccc(-c2cccc(C#N)c2)c1`, the Ki was 2.14 µM (Oprk1; ligand displacement, radioligand).
